Apaf1 inhib: inhibitors of human Apaf-1 apoptosome; O14727; reconstituted apoptosome caspase-3 activity, DEVD-Rh110 fluorescence; inhibition, % at 20 µM; 330,000 tested, 0.71% active; active = inhibition of at least 40% at 20 µM;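 note: plate controls were DMSO wells for no effect and DEVD-CHO caspase inhibitor wells for full effect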
Target sequence (O14727 whole entry, looked up): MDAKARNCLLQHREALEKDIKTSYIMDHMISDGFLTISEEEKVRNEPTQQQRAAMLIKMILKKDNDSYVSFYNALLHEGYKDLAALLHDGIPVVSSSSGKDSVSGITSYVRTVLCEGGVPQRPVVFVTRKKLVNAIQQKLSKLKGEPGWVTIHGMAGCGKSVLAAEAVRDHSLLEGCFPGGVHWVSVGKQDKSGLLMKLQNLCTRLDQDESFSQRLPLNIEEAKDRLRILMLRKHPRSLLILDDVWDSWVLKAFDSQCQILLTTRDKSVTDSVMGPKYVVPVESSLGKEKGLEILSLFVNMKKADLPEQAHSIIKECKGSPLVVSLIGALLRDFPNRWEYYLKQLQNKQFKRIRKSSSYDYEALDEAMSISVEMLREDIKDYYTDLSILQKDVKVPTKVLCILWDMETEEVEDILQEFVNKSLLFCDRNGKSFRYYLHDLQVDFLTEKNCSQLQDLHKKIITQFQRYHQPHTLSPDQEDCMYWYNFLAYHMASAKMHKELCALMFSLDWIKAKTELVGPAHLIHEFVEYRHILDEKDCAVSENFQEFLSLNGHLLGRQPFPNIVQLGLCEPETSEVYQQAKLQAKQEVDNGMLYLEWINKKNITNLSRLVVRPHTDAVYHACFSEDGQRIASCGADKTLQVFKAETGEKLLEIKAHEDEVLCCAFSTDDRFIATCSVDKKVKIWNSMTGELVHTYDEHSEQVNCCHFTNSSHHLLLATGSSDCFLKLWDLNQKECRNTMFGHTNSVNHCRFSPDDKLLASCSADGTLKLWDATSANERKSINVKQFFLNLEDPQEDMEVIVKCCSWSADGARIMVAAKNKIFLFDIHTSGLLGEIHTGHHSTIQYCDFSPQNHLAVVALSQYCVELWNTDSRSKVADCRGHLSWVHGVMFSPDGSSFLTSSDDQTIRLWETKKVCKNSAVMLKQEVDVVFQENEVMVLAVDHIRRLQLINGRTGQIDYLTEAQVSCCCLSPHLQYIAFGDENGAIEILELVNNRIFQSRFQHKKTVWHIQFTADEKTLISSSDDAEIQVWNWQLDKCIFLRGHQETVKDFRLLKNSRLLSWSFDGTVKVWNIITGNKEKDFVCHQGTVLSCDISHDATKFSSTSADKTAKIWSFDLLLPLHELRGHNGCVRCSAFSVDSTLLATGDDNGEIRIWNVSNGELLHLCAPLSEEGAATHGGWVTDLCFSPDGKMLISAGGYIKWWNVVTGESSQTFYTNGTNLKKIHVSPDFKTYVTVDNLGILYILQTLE
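Material: reconstituted apoptosome with Apaf-1, cytochrome c, caspase-9, procaspase-3, dATP / Buffer or medium: pH 7.5 Hepes buffer with CHAPS, BSA, DTT / Also added: cytochrome c with DEVD-Rh110 / Schedule: compound with Apaf-1, dATP, procaspase-3 30 min, then 50 min reaction, room temperature / Technique: rhodamine 110 fluorescence at Ex 480/Em 540 nm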
PP5 inh: blocks human protein phosphatase 5 activity; inhibition, % at 6.7 µM; 320,000 tested, 0.18% active; AID 1987; purified PP5c, OMFP substrate fluorescence;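 active = inhibition above the campaign's mean inhibition across all tested compounds plus 3 SD, cut at about 9.5% in these data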;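 note: 0% = DMSO only and 100% = 100 µM cantharidin control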
TDP2 absorb: blocks human TDP2 phosphodiesterase activity | O95551 | recombinant TDP2, T5PNP hydrolysis, p-nitrophenol absorbance 415 nm | inhibition, % at 12.8 µM | 370,000 tested, 0.34% active;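 active = inhibition above the mean of all tested compounds plus 3 SD, set per campaign, cut at about 25% in these data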;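 note: 0% = DMSO with enzyme and 100% = buffer with substrate but no TDP2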
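Material: recombinant human TDP2; quantity: TDP2 enzyme at 120 nM final; medium: Tris-HCl pH 7.5 with MgCl2; compound: single concentration, 12.8 µM nominal, with 1% DMSO; incubation: 2 h enzyme incubation at 37 °C; signal: epi absorbance; measure: percent inhibition; benchmarks: high control without enzyme, low control DMSO plus TDP2; repeats: singlicate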
PP1 counter: counter-screen for PP5 inhibitors: inhibitors of human PP1-alpha; purified PP1alpha, OMFP fluorescence; AID 2235; 320,000 tested, 0.9% active; inhibition, % at 6.7 µM; P62136;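 active = inhibition above the mean inhibition of all tested compounds plus 3 SD, computed separately for each screening campaign, cut at about 15% in these data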
GSTO1 inh: blocks human GSTO1 in RBBP9 counter-screen | P78417 | AID 1974 | inhibition, % at 5.96 µM | recombinant GSTO1, activity-based probe fluorescence polarization | 300,000 tested, 1.1% active;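 active = inhibition above the campaign mean inhibition plus 3 SD, cut at about 35% in these data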;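 note: 0% = GSTO1-1 with DMSO and 100% = wells lacking GSTO1-1 enzyme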
PP1 inh confirm: human PP1 phosphatase inhibition, confirmation | shares compounds with PP1 counter | purified PP1alpha, OMFP substrate fluorescence | inhibition, % at 6.7 µM | 1,900 tested, 52% active | AID 2358;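 active = mean PP1 inhibition above a set limit taken from the earlier primary screen, cut at about 15% in these data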
PP5 counter: counter-screen for PP1 inhibitors: human PP5 phosphatase inhibition | 1,900 tested, 4% active | AID 2360 | inhibition, % at 6.7 µM | shares compounds with PP1 counter | purified PP5c, OMFP fluorescence;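 active = mean PP5 inhibition over triplicate wells above about 9.5% taken from the earlier PP1 screen, limit read from the data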
* hit, by the source's call; · = no result given. An excerpt weighted towards active compounds, which were near 2.1% of everything screened.

SMILES | Apaf1 inhib | PP5 inh | TDP2 absorb | PP1 counter | GSTO1 inh | PP1 inh confirm | PP5 counter
O=C(Nc1c(-c2ccc(C(F)(F)F)cc2)nc2ncccn12)c1ccc(F)cc1 | · | · | 10 | · | · | · | ·
Oc1c(C(Nc2ccccn2)c2ccccn2)ccc2cccnc12 (centres undefined) | 1 | 6 | 8 | 72* | -37 | 76* | 0
Nc1ccc(C(=O)O)cc1[N+](=O)[O-] | -8 | 0 | -1 | -1 | 0 | · | ·
Cc1ccc(-n2c(=O)cc(NCc3cccnc3)[nH]c2=O)cc1 | -7 | 2 | -3 | 25* | 1 | -4 | -5
COC(=O)[C@@]12CCCCC3=C1N(CCC3)C(=O)[C@H]2CC(=O)NCc1cccs1 | · | · | -9 | · | · | · | ·
Cc1[nH]n(-c2ccccc2)c(=O)c1CCO | 6 | 0 | 3 | -4 | 8 | · | ·
Cc1ccc(NC(=O)CN2CCN(c3nc(-c4ccccc4)cs3)CC2)cc1C | · | · | 5 | · | · | · | ·
COC(=O)C1CN(Cc2ccccc2)CCS(=O)(=O)N1Cc1ccc(OC)cc1 (centres undefined) | · | · | -4 | · | · | · | ·
CCc1cccc(C)c1NC(=O)CSc1nc(-c2ccccc2F)nc2nc[nH]c12 | -6 | -1 | -9 | 24* | -8 | 16* | -4
CN(CC(O)CON=C1c2ccccc2-c2ccccc21)S(=O)(=O)c1ccc(Br)cc1 (centres undefined) | 22 | 3 | 2 | 41* | -1 | -2 | -2
O=S(=O)(Nc1ccc(Cl)cc1NS(=O)(=O)c1ccccc1)c1ccccc1 | · | · | 10 | · | · | · | ·
CC(=O)N1CCCN(C(=O)Cn2cnc3ccccc3c2=O)CC1 | · | · | 5 | · | · | · | ·
COc1cc(/C=N/Nc2nc(Nc3ccc(C)cc3)nc(-n3nc(C)cc3C)n2)cc(OC)c1OC | 1 | 4 | 5 | 22* | -6 | 21* | 0
Cc1ccc(S(=O)(=O)N2[C@@H](c3ccc(Cl)cc3)C(C(=O)O)=CC[C@H]2c2ccc(Cl)cc2)cc1 | 19 | 5 | -16 | 21* | -72 | 12 | 0
CN[C@H]1C[C@H]2c3[nH]c4cccc(-c5cccc(C)c5)c4c3CCN2C(=O)[C@H]1[C@H](C)O | · | · | 7 | · | · | · | ·
COc1cc(OC)c(OC)cc1CN1CCN(Cc2cccn2C)CC1 | -2 | -1 | 13 | 18* | 7 | 4 | 5
CC(=O)c1cn(CC(=O)NCc2ccco2)c2ccccc12 | 7 | 2 | 6 | -1 | 1 | · | ·
C#CCOCCOCCOCCNc1nc(N2CCN(C(=O)CCCCCCCCCCNC(=O)Cn3cc(C[C@@H](C)O)nn3)CC2)nc(N2CCN(C(=O)CCCCCCCCCCNC(=O)[C@@H](CCSC)n3cc(CCO)nn3)CC2)n1 | 30 | 2 | · | 6 | -27 | · | ·
O=C(Nc1nc(-c2ccccn2)cs1)Nc1ccc(F)cc1F | 20 | 2 | -4 | 38* | 5 | 42* | -1
CC1CCCN(C(=O)CCCNC(=O)c2ccc(Cl)cc2)C1 (centres undefined) | -5 | 1 | -1 | -5 | 7 | · | ·
COc1ccc2nc3n(c(=O)c2c1)-c1ncccc1C(=O)NC3C (centres undefined) | · | · | -6 | · | · | · | ·
CCC(C)[C@H]1CNCCN1CCc1cc(C(F)(F)F)cc(C(F)(F)F)c1 (some centres undefined) | 19 | -5 | -18 | 6 | -4 | · | ·
CC1=NN(c2ccccc2)C(=O)/C1=C\c1sccc1C | 28 | 0 | 19 | 2 | 22 | · | ·
Cc1ccccc1NC(=O)Cn1c(O)c(N=NC(=O)c2ccccc2O)c2ccccc21 | · | 2 | -3 | 20* | -3 | 24* | -5
CC(C)C(=O)NC(c1ccc(Cl)cc1Cl)c1ccc2cccnc2c1O (centres undefined) | 4 | 2 | -21 | 27* | -11 | 20* | -3
SMILES | Apaf1 inhib | PP5 inh | TDP2 absorb | PP1 counter | GSTO1 inh | PP1 inh confirm | PP5 counter
O=C(O)CN1C(=O)/C(=C\c2cc(Br)ccc2OCc2ccccc2Cl)SC1=S | 12 | 1 | 2 | 15 | 3 | · | ·
NC(=O)CC(NC(=O)Cc1cccc2ccccc12)c1ccc(NC2CCCCCC2)c([N+](=O)[O-])c1 (centres undefined) | 5 | 2 | -6 | 24* | 2 | 24* | -4
COCCCNC(=O)c1ccc(Cn2c(=O)c3ccccc3n(Cc3ccc([N+](=O)[O-])cc3)c2=O)cc1 | · | · | 4 | · | · | · | ·
CCN(CC)C(=O)CC[C@H]1CC[C@]2(CCCN(Cc3cccs3)C2)O1 | · | · | 12 | · | · | · | ·
Cn1nc(C(F)(F)F)c(-c2ccccc2)c1NC(=O)c1nccnc1C(=O)O | -22 | 1 | 19 | 25* | 8 | 0 | -3
Cc1ccc(OCC(=O)Nc2nc(-c3ccccn3)cs2)c(C)c1 | 12 | 7 | 3 | 43* | -5 | 41* | -3
COc1ccc2cc(OCC(=O)NNC(=O)Nc3ccc(C(C)=O)cc3)ccc2c1 | 21 | 1 | 20 | 43* | -2 | 41* | -2
CCn1c(SCC(=O)Nc2cc(C)on2)nc2c(c1=O)SC(C)C2 (centres undefined) | -21 | 4 | -7 | 0 | 1 | · | ·
O=[N+]([O-])c1ccc(N2N=C(c3ccco3)CC2c2ccccc2)cc1 (centres undefined) | 11 | -3 | -10 | 19* | -15 | 2 | -4
Cc1ccc(C(=O)CSc2nnc(-c3ccccn3)n2-c2ccccc2)cc1 | · | · | 0 | · | · | · | ·
CCOc1ccccc1NC(=O)C1C2CCC(O2)C1C(=O)O (centres undefined) | -11 | 77* | -10 | 77* | 7 | 16* | 31*
COc1cc(NC(=O)c2cnc(N)s2)cc(C(=O)Nc2cccc(C(F)(F)F)c2)c1 | 5 | 7 | 1 | 32* | -26 | 34* | 1
CCc1nnc(NC(=S)Nc2ccccc2)s1 | -1 | 0 | -2 | 2 | 14 | · | ·
COC(=O)[C@H](C(C)C)N(CCc1cn(Cc2ccc(C)cc2)nn1)S(=O)(=O)c1ccccc1Br | · | · | -7 | · | · | · | ·
CN(Cc1ccccc1)S(=O)(=O)c1cccc(C(=O)OCc2ccccc2Cl)c1 | · | · | -4 | · | · | · | ·
COc1ccc(C(=O)Nc2ccc(Cl)cc2C(=O)N2CCCC(C)C2)cc1 (centres undefined) | 15 | -1 | -14 | 60* | -7 | -1 | -1
COc1ccccc1NC(c1cccnc1)c1ccc2cccnc2c1O (centres undefined) | 9 | 3 | -5 | 18* | 0 | 19* | -3
COC(=O)[C@]12C[C@H](CC(=O)N3CCN(C(=O)C4CC4)CC3)C(=O)N(Cc3ccc4c(c3)OCO4)C1=C[C@H](COCc1ccccc1)O[C@@H]2C | · | · | -2 | · | · | · | ·
O=C(NNc1nc2ccc(Cl)cc2s1)c1cc(-c2cccs2)nc2ccccc12 | 11 | 2 | -1 | 25* | 0 | 30* | -4
CCn1c(=O)c(C(=O)NNC(=O)Cc2ccccc2)c(O)c2ccccc21 | 8 | -1 | 0 | -1 | 9 | · | ·
O=C(/C=C/c1ccccc1)NC(=S)NNC(=O)c1cnccn1 | -11 | 0 | 1 | 22* | -7 | 24* | -3

Assay outcomes from PubChem BioAssay.
